Tests used:
[1] = test system: MDA-MB-231; assay: Growth inhibition of human MDA-MB-231 cells assessed as cell viability after 3 days by CellTitre-Glo Luminescent assay; assay type: functional; conditions: MDA-MB-231, 72 h
[2] = Permeability of the compound by PAMPA; assay type: ADME; conditions: read-out: permeability
[3] = Oral bioavailability in BALB/cAJcl mouse at 10 mg/kg by LC/MS/MS analysis; assay type: ADME, organism-based; conditions: in vivo
Summary of the method: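 Female BALB/cAJcl mice, seven weeks old, were dosed orally at 10 mg/kg and intravenously at 1 mg/mL/kg. Plasma compound concentrations were measured by LC/MS/MS.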

[4] = Clearance in mouse liver microsomes at 1 umol/l after 20 mins by LC/MS/MS analysis
[5] = Lipophilicity, log D of the compound at pH 7.4; conditions: buffer
[6] = Clearance in human liver microsomes at 1 umol/l after 20 mins by LC/MS/MS analysis
[7] = test system: Mus musculus; assay: Toxicity in athymic nude BALB/cAJcl mouse xenografted with human MDA-MB-231 cells expressing luciferase gene at 30 mg/kg, po bid measured on day 14; assay type: organism-based; parameters: dose 30 mg/kg, route oral; conditions: in vivo
[8] = test system: MDA-MB-231; assay: Antitumor activity against human MDA-MB-231 cells expressing luciferase gene xenografted in athymic nude BALB/cAJcl mouse assessed as tumor growth inhibition at 30 mg/kg, po bid measured on day 14 relative to control; assay type: functional
[9] = test system: MDA-MB-231; assay: Antitumor activity against human MDA-MB-231 cells expressing luciferase gene xenografted in athymic nude BALB/cAJcl mouse assessed as tumor growth inhibition at 100 mg/kg, po bid measured on day 14 relative to control; assay type: functional
[10] = test system: MDA-MB-231; assay: Antitumor activity against human MDA-MB-231 cells expressing luciferase gene xenografted in po dosed athymic nude BALB/cAJcl mouse assessed as tumor regression administered bid measured on day 14; assay type: functional, organism-based

GI50 [1] [nM] | Papp [2] [×10⁻⁶ cm/s] | bioavailability [3] [%] | microsomal CLint at 20 min, 1 µM [4] [µL/min/mg] | logD [5] | microsomal CLint at 20 min, 1 µM [6] [µL/min/mg] | Compound | Activity [7] | T/C [8] [%] | T/C [9] [%] | Activity [10]
13 | 0.3 | 53 | 66 | 2.43 | 82 | CN[C@@H](C)C(=O)N[C@H](C(=O)N1C[C@H]2CCCN2C[C@H]1C(=O)N[C@@H]1CCOc2ccccc21)C1CCC(F)(F)CC1 |  |  |  | 
18 |  | 26 | 208 |  | 130 | CN[C@@H](C)C(=O)N[C@H](C(=O)N1C[C@H]2CCCN2C[C@H]1C(=O)N[C@@H]1CCC(F)(F)c2ccccc21)C1CCCCC1 |  |  |  | 
20 |  | 63 | 115 |  | 82 | CN[C@@H](C)C(=O)N[C@H](C(=O)N1C[C@H]2CCCN2C[C@H]1C(=O)N[C@H](C)c1ccccc1)C1CCCCC1 |  |  |  | 
20 |  | 12 | 21 | 1.75 | 15 | CN[C@@H](C)C(=O)N[C@H](C(=O)N1C[C@H]2CCCN2C[C@H]1C(=O)N[C@@H]1CCOc2ccccc21)C1CCOCC1 |  |  |  | 
5.7 |  | 41 | 116 | 2.91 | 128 | CN[C@@H](C)C(=O)N[C@H](C(=O)N1C[C@H]2CCCN2C[C@H]1C(=O)N[C@@H]1CCOc2ccccc21)C1CCCCC1 |  |  |  | 
21 |  | 30 | 161 |  | 154 | CN[C@@H](C)C(=O)N[C@H](C(=O)N1C[C@H]2CCCN2C[C@H]1C(=O)N[C@@H]1CCC(=O)c2ccccc21)C1CCCCC1 |  |  |  | 
11 |  |  |  | 1.6 | 4 | CN[C@@H](C)C(=O)N[C@H](C(=O)N1C[C@H]2C[C@@H](O)CN2C[C@H]1C(=O)N[C@@H]1CCOc2ccccc21)C1CCC(F)(F)CC1 |  |  |  | 
1.8 | 4.4 | 50 | 40 | 2.6 | 52 | CCO[C@@H]1C[C@@H]2CN(C(=O)[C@@H](NC(=O)[C@H](C)NC)C3CCC(F)(F)CC3)[C@H](C(=O)N[C@@H]3CCOc4ccccc43)CN2C1 | Non-toxic | -53 | -62 | Dose-dependent effect
15 |  | 13 | 2 | 1.94 | 38 | CN[C@@H](C)C(=O)N[C@H](C(=O)N1C[C@@H]2CCCN2C[C@H]1C(=O)N[C@@H]1CCOc2ccccc21)C1CCC(F)(F)CC1 |  |  |  | 
11 |  | 33 | 129 | 2.17 | 90 | CN[C@@H](C)C(=O)N[C@H](C(=O)N1C[C@H]2CCCN2C[C@H]1C(=O)N[C@@H]1CCOc2ccccc21)c1ccccc1 |  |  |  | 
6.2 |  | 6 | 232 |  | 218 | CN[C@@H](C)C(=O)N[C@H](C(=O)N1C[C@H]2CCCN2C[C@H]1C(=O)N[C@@H]1CCCc2ccccc21)C1CCCCC1.Cl.Cl |  |  |  | 
8 |  | 21 | 147 | 2.56 | 170 | CN[C@@H](C)C(=O)N[C@H](C(=O)N1C[C@H]2CC(F)(F)CN2C[C@H]1C(=O)N[C@@H]1CCOc2ccccc21)C1CCC(F)(F)CC1 |  |  |  | 
 |  |  | 239 |  | 236 | CN[C@@H](C)C(=O)N[C@H](C(=O)N1C[C@H]2CCCN2C[C@H]1C(=O)N[C@H]1CCCc2ccccc21)C1CCCCC1 |  |  |  | 

From ChEMBL document CHEMBL2311403, “Design and synthesis of potent inhibitor of apoptosis (IAP) proteins antagonists bearing an octahydropyrrolo[1,2-a]pyrazine scaffold as a novel proline mimetic” (J Med Chem, 2013)
